Rows were chosen to be rich in hits. Some 1.8% of all compounds tested hit in one or more screens of this group.
SUMO1-SIM PPI: SUMO1-SIM interaction modulation | P63165 | 0.33% of 360,000 active | inhibition, % at 20 µM | SUMO1 binding to a labelled peptide, TR-FRET, 1 h | AID 602429; in the data active means inhibition above about 37%
Target sequence (P63165 whole entry, looked up): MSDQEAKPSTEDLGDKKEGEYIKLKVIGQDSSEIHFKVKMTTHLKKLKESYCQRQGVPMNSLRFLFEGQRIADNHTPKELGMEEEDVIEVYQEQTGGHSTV
DNMT1 inh: DNMT1 (human) enzyme inhibition; P26358; DNMT1 molecular beacon, Hinp1I cleavage, fluorescence; inhibition (reported as % activation of signal), % at 10 µM; 0.83% of 360,000 active; AID 588458; in the data active means inhibition above about 50%
Scp1 inh: inhibitors of human Scp-1 phosphatase; Q9GZU7; Recombinant Scp1, phosphopeptide, malachite green phosphate absorbance; inhibition, % at 20 µM; AID 493091; 0.88% of 340,000 active;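 active means inhibition above about 50% at 20 µM, limit read from the data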
Target sequence (Q9GZU7 76-261 limits assumed): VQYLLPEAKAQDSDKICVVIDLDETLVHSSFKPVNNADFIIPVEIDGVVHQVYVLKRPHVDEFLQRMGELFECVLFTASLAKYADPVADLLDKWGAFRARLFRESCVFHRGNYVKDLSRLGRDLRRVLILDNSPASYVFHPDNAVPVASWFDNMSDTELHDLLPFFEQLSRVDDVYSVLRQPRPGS
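Test system: SCP-1 catalytic domain; Buffer or medium: Acidic Tris acetate buffer with magnesium and detergent; Also added: Phosphorylated 17-residue peptide substrate; Compound: single 20 µM dose, 1% DMSO; Schedule: enzyme reaction 45 min at room temperature, colour 5 min, stabilisation 30 min; Signal: Phosphate-binding colour reagent, absorbance read at 630 nm.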
STEP block: inhibitors of human striatal-enriched phosphatase STEP; P54829; inhibition, % at 20 µM; 0.25% of 360,000 active; AID 588621; recombinant STEP, OMFP fluorogenic substrate, fluorescence;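 active means inhibition at 20 µM, scaled per plate between control wells, above about 37%, limit read from the data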
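Material: STEP (striatal-enriched tyrosine phosphatase) enzyme, cell-free | Medium: 50 mM Bis-Tris pH 6.0 with 2.5 mM DTT and 0.005% Tween 20 | Read-out: Percent inhibition scaled to no-enzyme and uninhibited-enzyme controls, plate-pattern corrected | Signal: Fluorescence read at 480 nm ex / 540 nm em | Times: 20 min reaction, room temperature, in the dark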
LMPTP inh: LMPTP (human) inhibition. AID 651560. inhibition, % at 20 µM. recombinant LMPTP-A, OMFP fluorogenic substrate, fluorescence intensity. 0.22% of 360,000 active;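 active means compounds that cut the enzyme signal by at least half of the control window in the single-dose screen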
Target sequence (P24666 whole entry, looked up): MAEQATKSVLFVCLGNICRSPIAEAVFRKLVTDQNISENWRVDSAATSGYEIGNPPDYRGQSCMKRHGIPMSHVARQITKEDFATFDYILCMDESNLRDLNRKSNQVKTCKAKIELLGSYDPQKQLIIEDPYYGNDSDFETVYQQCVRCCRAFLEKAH
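Test system: LMPTP-A phosphatase enzyme. Amount: LMPTP-A at 0.625 nM final in the reaction. Reagent: OMFP substrate, 400 µM final. Times: 50 min at room temperature. Signal: endpoint fluorescence intensity from OMFP dephosphorylation. Read-out basis: % inhibition. Benchmarks: no-enzyme and uninhibited controls.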
HKDC1 inhibitor: HKDC1 (human) hexokinase inhibition. Q2TB90. inhibition, % at 20 µM. 0.16% of 340,000 active. AID 493160. recombinant HKDC1, G6PDH/diaphorase resazurin coupled fluorescence;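 active means inhibition above about 35% when tested at 20 µM, limit read from the data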
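Material – in-house recombinant HK5 (HKDC1) enzyme · Quantity – HKDC1 at 5 µg/mL · Buffer or medium – pH 8.0 Tris buffer with 10 mM MgCl2 · Reagent – glucose with 1 mM ATP · Dosing – single 20 µM dose · Times – reaction time 90 min, room temperature, protected from light · Technique – resorufin fluorescence at 613 nm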
Scp-1 conf: confirmation of human Scp-1 phosphatase inhibitors. 61% of 2,500 active. AID 540281. recombinant SCP-1 catalytic domain, phosphate release, malachite green absorbance. inhibition, % at 20 µM. shares compounds with Scp1 inh
Scp-1 MG ctr: colorimetric interference in Scp-1 counter-screen; Colorimetric interference counterscreen, malachite green absorbance 630 nm; shares compounds with Scp1 inh; 2,500 tested, under 10 active; AID 540313; apparent inhibition (interference), % at 20 µM;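 further: compounds added after enzyme reaction finished so only phosphate colour detection is probed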
Scp-1 Tm shift: validation of human Scp-1 inhibitors by thermal shift binding; Recombinant SCP1, Sypro Orange thermal shift Tm; shares compounds with Scp1 inh; 25% of 1,500 active; thermal shift relative to vanadate control, % at 40 µM;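 active means substances whose mean melting-temperature shift, as a percentage of the reference inhibitor's shift, reaches about 5.3%, limit read from the data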
Beacon interf DR: counter-screen for DNMT1 inhibitors: spectral interference, dose response. molecular beacon fluorescence. IC50, µM. shares compounds with DNMT1 inh. AID 602382. 200 tested, under 10 active; call rule not given here
DNMT1 confirm: confirmation of human DNMT1 inhibitors; 8% of 2,300 active; inhibition, % at 10 µM; DNMT1 molecular beacon HinP1I cleavage, fluorescence; shares compounds with DNMT1 inh;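 active means average inhibition of at least 30% in the single-concentration confirmation test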
Beacon interf: beacon fluorescence artifact counter-screen; shares compounds with DNMT1 inh; DNMT1 molecular beacon spectral interference counterscreen, fluorescence 485/520; activation (fluorescence interference), % at 10 µM; 1% of 2,300 active;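 active means activation of at least 30% at 10 µM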;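 further: DNMT1 catalytic domain with a HinP1I cleavage step and a FAM/dabcyl DNA beacon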
Each line names hits and unclear results; the compound was inactive in the other large screens (follow-up assays come after a bar, where shown).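 How the source made its calls, unless noted: active means inhibition of at least 30% at 20 µM; inactive means the rest.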

Nc1ncnc2c1ncn2[C@@H]1O[C@H](CNC(=O)[C@@H](N)Cc2ccc(C(F)(F)F)cc2)[C@@H](O)[C@H]1O	none
CC(C=CC(O)=C1C(=O)CNC1=O)=C[C@@H](C)C1OC2(C)OC(C(=O)C3O[C@@]32C)C1C (some centres undefined)	none (no result: DNMT1 inh, Scp1 inh, STEP block, HKDC1 inhibitor)
Cc1ccc(Cl)cc1N1CCN(C(=O)CN(c2ccccc2)S(=O)(=O)N(C)C)CC1	DNMT1 inh 65.3, Scp1 inh 67.5 | Scp-1 conf 70.1 | Scp-1 MG ctr inactive | Scp-1 Tm shift inactive | DNMT1 confirm inactive | Beacon interf inactive
COc1ccc(OC)c(NC(=O)COC(=O)c2cc3c(s2)CCC3)c1	DNMT1 inh 89, Scp1 inh 79 | Scp-1 conf 53 | Scp-1 MG ctr inactive | Scp-1 Tm shift inactive | DNMT1 confirm inactive | Beacon interf inactive
CCCc1ccc(C(=O)NNc2ccc(F)cc2)cc1	none
O=C(O)/C(=C/c1ccco1)NC(=O)c1ccccc1	DNMT1 inh 67, Scp1 inh 75 | Scp-1 conf 42 | Scp-1 MG ctr inactive | Scp-1 Tm shift inactive | DNMT1 confirm inactive | Beacon interf inactive
COn1c(=O)c(-c2ccc(C)cc2)[n+]([O-])c2ccccc21	none
O=C1C2C(C(=O)N1/N=C/c1cc([N+](=O)[O-])c(O)cc1O)C1C=CC2C12CC2 (centres undefined)	DNMT1 inh 83, Scp1 inh 64 | Scp-1 conf 64 | Scp-1 MG ctr inactive | Scp-1 Tm shift 5.9 | DNMT1 confirm inactive | Beacon interf inactive
CCOC(=O)c1cc(-c2ccc(N3CCOCC3)cc2)nn1-c1ccccc1C(=O)O	SUMO1-SIM PPI 106, DNMT1 inh 94, Scp1 inh 80, STEP block 96, LMPTP inh 58 | Scp-1 conf 64 | Scp-1 MG ctr inactive | Scp-1 Tm shift inactive | Beacon interf DR inactive | DNMT1 confirm 35 | Beacon interf inactive
CCN(CC)c1ccc(NC(=O)CCS(=O)(=O)c2ccc(Br)cc2)c(C)c1	DNMT1 inh 96.7, Scp1 inh 81.7 | Scp-1 conf 48.8 | Scp-1 MG ctr inactive | Scp-1 Tm shift inactive | Beacon interf DR inactive | DNMT1 confirm 42.2 | Beacon interf inactive
O=C(/C=C/c1ccc(Cl)c([N+](=O)[O-])c1)Nc1ccc(N2CCCC2)cc1	DNMT1 inh 88, Scp1 inh 88 | Scp-1 conf 77 | Scp-1 MG ctr inactive | Scp-1 Tm shift 6.0 | DNMT1 confirm inactive | Beacon interf inactive
CCN1C(=O)[C@H]2[C@H]3CN=C(SCc4ccccc4)N3[C@@](Cc3ccccc3)(C(=O)OC)[C@H]2C1=O	none
Cc1ccc(CNC(=O)CCS(=O)(=O)c2ccc(Br)cc2)cc1	DNMT1 inh 89.3, Scp1 inh 83.9 | Scp-1 conf 76.4 | Scp-1 MG ctr inactive | Scp-1 Tm shift inactive | DNMT1 confirm inactive | Beacon interf inactive
O=C(Cn1c(=O)oc2ccccc21)Nc1nc(-c2ccc(Br)cc2)cs1	none | DNMT1 confirm inactive | Beacon interf inactive
COc1cc(Cn2c3ccc(NC(=O)NCCc4ccccc4)cc3c(=O)n2C)ccc1F	none (no result: Scp1 inh, HKDC1 inhibitor)
CCOc1ccc(CCNS(=O)(=O)c2c(C)nc3sccn3c2=O)cc1OCC	none (no result: Scp1 inh, HKDC1 inhibitor)
CCCCCCn1nc(C(=O)N(CCOC)c2c(N)n(CCCC)c(=O)[nH]c2=O)c2ccccc2c1=O	none
O=C(N/N=C/c1ccc([N+](=O)[O-])o1)c1cn2ccc3ccccc3c2n1	DNMT1 inh 55, Scp1 inh 80 | Scp-1 conf inactive | Scp-1 MG ctr inactive | DNMT1 confirm inactive | Beacon interf inactive
NS(=O)(=O)c1ccc(CNC(=O)Cc2cccs2)cc1	DNMT1 inh 52, Scp1 inh 83, LMPTP inh 50 | Scp-1 conf 48 | Scp-1 MG ctr inactive | Scp-1 Tm shift 6.9 | DNMT1 confirm inactive | Beacon interf inactive
O=C1CCN(Cc2ccc(Br)cc2)CCN1[C@H](CO)Cc1ccccc1	none
CC1=NN(c2ccc(Cl)c(C(=O)O)c2)C(=O)C1	SUMO1-SIM PPI 41, DNMT1 inh 68, Scp1 inh 75 | Scp-1 conf 53 | Scp-1 MG ctr inactive | Scp-1 Tm shift 9.5 | DNMT1 confirm inactive | Beacon interf inactive
O=C1CC(N2CCN(c3ccc(Cl)cc3)CC2)C(=O)N1c1ccccc1 (centres undefined)	none
CCOC(=O)C1=C(C)N=c2s/c(=C\c3ccc(OCC(=O)O)c(OC)c3)c(=O)n2C1c1ccc(OC)cc1 (centres undefined)	none
COc1cccc(C(C(=O)NCc2ccccc2)N2CCN(c3cccc(C)c3C)CC2)c1OC (centres undefined)	none (no result: DNMT1 inh, Scp1 inh, STEP block, HKDC1 inhibitor)
COc1ccc2c(c1)c(=O)oc1cc(OCC(=O)N3CCCC(C)C3)ccc12 (centres undefined)	none
Cc1ccc(NC(=O)CN(C)C(=O)c2cccc(-n3cccc3)c2)cc1	SUMO1-SIM PPI 48, DNMT1 inh 100, Scp1 inh 91 | Scp-1 conf 72 | Scp-1 MG ctr inactive | Scp-1 Tm shift inactive | Beacon interf DR inactive | DNMT1 confirm 34 | Beacon interf inactive
O=C(CCS(=O)(=O)c1ccc(Br)cc1)NCCC1=CCCCC1	DNMT1 inh 65.5, Scp1 inh 63.4 | Scp-1 conf 72.3 | Scp-1 MG ctr inactive | Scp-1 Tm shift inactive | DNMT1 confirm inactive | Beacon interf inactive
CC1CCN(C(=O)c2cc3c(=O)n4ccccc4nc3s2)CC1	none
O=C(NCCN1CCC(n2c(=O)[nH]c3ccccc32)CC1)c1cccc(Cl)c1	none (no result: DNMT1 inh, Scp1 inh, STEP block, HKDC1 inhibitor)
O=C1NC(=S)NC1=Cc1ccco1	DNMT1 inh 53, Scp1 inh 59 | Scp-1 conf 54 | Scp-1 MG ctr inactive | Scp-1 Tm shift inactive | DNMT1 confirm inactive | Beacon interf inactive
O=C(/C=C/c1ccc(Cl)c([N+](=O)[O-])c1)Nc1ccc(NC(=O)c2ccco2)cc1	none
CC(=O)OCC(=O)C1CCC2C3CC=C4CC(O)CCC4(C)C3CCC12C (centres undefined)	none
O=C(Cn1ccc(NC(=O)OCc2ccccc2)nc1=O)NCc1ccc2[nH]ccc2c1	none | Scp-1 conf inactive | Scp-1 MG ctr inactive
COc1ccc(C(=O)NC(=S)Nc2ccc(CN3CCOCC3)cc2)cc1Br	none

High-throughput results deposited in PubChem BioAssay by Sanford-Burnham Center for Chemical Genomics.
